In ChEMBL document CHEMBL1126834, “Chemistry, binding affinities, and behavioral properties of a new class of "antineophobic" mitochondrial DBI receptor complex (mDRC) ligands” (J Med Chem, 1993):

Assays:
[1] = Inhibitory activity by measuring its ability to displace [3H]spiperone from dopamine or serotonin 5-HT-1 receptors in rat brain; format: tissue-based
Adrenergic receptor beta = Adrenergic receptor beta (Rattus norvegicus, UniProt P18090+P10608+P26255); experiment: Inhibitory activity by measuring its ability to displace [125I]pindolol from beta-adrenergic receptor in rat brain; format: tissue-based
[2] = molecular target: GABA-A receptor; anion channel; experiment: Inhibitory activity at GABA A receptor, measured by the ability to displace [3H]GABA from GABA A receptor in rat brain; format: tissue-based
Opioid receptor = Opioid receptor (Rattus norvegicus, UniProt P33533+P34975+P33535); experiment: Inhibition of [3H]naxolone binding to opiate receptors in rat brain; format: tissue-based
Cannabinoid receptor 1 = Cannabinoid receptor 1 (Rattus norvegicus, UniProt P20272); experiment: Inhibitory activity, measured by displacement [3H]CP-55940 from cannabinoid receptor (CB1) in rat brain; format: tissue-based
Sequence of Cannabinoid receptor 1 (P20272 whole entry): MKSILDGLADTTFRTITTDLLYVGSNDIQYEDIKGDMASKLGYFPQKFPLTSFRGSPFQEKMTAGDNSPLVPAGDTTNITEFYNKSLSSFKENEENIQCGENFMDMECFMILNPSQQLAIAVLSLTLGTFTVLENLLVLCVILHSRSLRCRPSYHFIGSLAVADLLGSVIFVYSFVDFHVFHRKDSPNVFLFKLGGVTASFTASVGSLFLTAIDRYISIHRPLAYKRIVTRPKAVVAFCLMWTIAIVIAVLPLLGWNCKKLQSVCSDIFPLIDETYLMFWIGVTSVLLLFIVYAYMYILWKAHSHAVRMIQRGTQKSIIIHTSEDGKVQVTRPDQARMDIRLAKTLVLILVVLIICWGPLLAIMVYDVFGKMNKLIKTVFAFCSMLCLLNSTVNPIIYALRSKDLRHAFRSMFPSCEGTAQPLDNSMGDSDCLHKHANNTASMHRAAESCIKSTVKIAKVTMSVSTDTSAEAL

[3] = molecular target: Sigma receptor (Rattus norvegicus); experiment: Tested for inhibitory activity by measuring its ability to displace [3H]3-PPP from sigma receptor in rat brain
[4] = molecular target: GABA-A receptor; anion channel; experiment: Inhibitory activity at GABA A receptor, measured by the ability to displace [35S]TBPS from GABA A receptor in rat brain; format: tissue-based
[5] = molecular target: GABA-A receptor; anion channel; experiment: Inhibitory activity at GABA A receptor, measured by the ability to displace [3H]flumazenil from GABA A receptor in rat brain; format: tissue-based
Translocator protein = Translocator protein (Rattus norvegicus, UniProt P16257); experiment: Binding affinity against mitochondrial DBI complex (peripheral benzodiazepine receptor) using primary cultures of glial cells
Sequence of Translocator protein (P16257 whole entry, looked up): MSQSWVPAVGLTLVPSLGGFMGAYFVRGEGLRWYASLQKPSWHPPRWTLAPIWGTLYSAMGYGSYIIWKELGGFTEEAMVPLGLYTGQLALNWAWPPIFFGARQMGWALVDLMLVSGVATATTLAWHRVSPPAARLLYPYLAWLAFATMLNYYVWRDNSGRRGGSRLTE
Outline: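 Glia from cerebella of 8-day-old Sprague–Dawley rat pups, trypsin-dissociated and grown 14 days (~95% astroglia). Cells lysed in 50 mM Hepes pH 7.4, 4 μg protein per tube. Incubated with [3H]4'-chlorodiazepam and competitor for 90 min at 4 °C, then filtered. Nonspecific binding defined with 10 μM 4'-chlorodiazepam. Triplicate competition curves; IC50 by nonlinear regression, converted to Ki (Bylund–Yamamura).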

[6] = molecular target: GABA-A receptor; anion channel; experiment: Inhibitory activity at GABA A receptor, measured by the ability to displace [3H]zolpidem from GABA A receptor in rat brain; format: tissue-based
[7] = molecular target: Serotonin 2 (5-HT2) receptor (Rattus norvegicus); experiment: Inhibitory activity by measuring its ability to displace [3H]ketanserin from serotonin receptor in rat brain
[8] = molecular target: T1, Gastrin/cholecystokinin type B receptor (Rattus norvegicus, UniProt P30553); experiment: Inhibitory activity by measuring its ability to displace [3H]L-365260 from cholecystokinin receptor in rat brain; format: tissue-based
T1 sequence (P30553 whole entry): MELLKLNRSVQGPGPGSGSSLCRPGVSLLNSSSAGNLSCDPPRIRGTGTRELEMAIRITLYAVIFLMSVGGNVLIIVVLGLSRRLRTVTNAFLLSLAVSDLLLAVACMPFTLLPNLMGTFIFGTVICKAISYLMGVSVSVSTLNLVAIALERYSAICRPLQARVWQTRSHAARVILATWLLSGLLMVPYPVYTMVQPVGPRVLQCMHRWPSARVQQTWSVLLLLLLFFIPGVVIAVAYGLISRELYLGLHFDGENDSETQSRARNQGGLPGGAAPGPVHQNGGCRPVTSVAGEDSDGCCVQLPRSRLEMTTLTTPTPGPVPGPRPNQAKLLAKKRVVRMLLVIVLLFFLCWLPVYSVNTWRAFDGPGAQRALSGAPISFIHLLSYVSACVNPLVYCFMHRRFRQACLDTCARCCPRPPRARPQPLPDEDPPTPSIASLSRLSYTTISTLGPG

[9] = molecular target: Adrenergic receptor alpha; experiment: Inhibitory activity by measuring its ability to displace [3H]WB-4101 from alpha-adrenergic receptor in rat brain; format: tissue-based
[10] = Tested for inhibitory activity by measuring its ability to displace [3H]AMPA from glutamate (non-NMDA) receptor in rat brain; format: tissue-based
[11] = Inhibitory activity at GABA B receptor, measured by the ability to displace [3H]baclofen from GABA B receptor in rat brain; format: tissue-based
Glutamate NMDA receptor = experiment: Inhibitory activity by measuring its ability to displace [3H]-MK-801 from glutamate(NMDA) receptor in rat brain; format: tissue-based
[12] = Inhibitory activity by measuring its ability to displace [3H]glycine from glycine receptor in rat brain; format: tissue-based
[13] = molecular target: Adrenergic receptor alpha; experiment: Inhibitory activity by measuring its ability to displace [3H]clonidine from alpha-adrenergic receptor in rat brain; format: tissue-based
[14] = molecular target: Adrenergic receptor alpha; experiment: Displacement of [3H]clonidine from alpha-adrenergic receptor in rat brain; format: tissue-based

Row | Structure (SMILES) | IC50 [1] | IC50 (Adrenergic receptor beta) | IC50 [2] | IC50 (Opioid receptor) | IC50 (Cannabinoid receptor 1) | IC50 [3] | IC50 [4] | IC50 [5] | Ki (Translocator protein) | IC50 [6] | IC50 [7] | IC50 [8] | IC50 [9] | IC50 [10] | IC50 [11] | IC50 (Glutamate NMDA receptor) | IC50 [12] | IC50 [13] | IC50 [14]
1 | CCCN(CCC)C(=O)Cc1c(-c2ccc(Cl)cc2)n(C)c2ccccc12 | > 1000 nM | > 1000 nM | > 1000 nM | > 1000 nM | > 1000 nM | > 1000 nM | > 1000 nM | > 1000 nM | 340 nM | > 1000 nM | > 1000 nM | > 1000 nM | > 1000 nM | > 1000 nM | > 1000 nM | > 1000 nM | > 1000 nM | > 1000 nM | 
2 | CCCCCCNC(=O)Cc1c(-c2ccccc2)[nH]c2ccccc12 | > 1000 nM | > 1000 nM | > 1000 nM | > 1000 nM | > 1000 nM | > 1000 nM | > 1000 nM | > 1000 nM | 96 nM | > 1000 nM | > 1000 nM | > 1000 nM | > 1000 nM | > 1000 nM | > 1000 nM | > 1000 nM | > 1000 nM | > 1000 nM | 
3 | CCCCCCCCN(CCCCCCCC)C(=O)Cc1c(-c2ccccc2)[nH]c2ccccc12 | > 1000 nM | > 1000 nM | > 1000 nM |  | > 1000 nM |  | > 1000 nM | > 1000 nM | > 1000 nM | > 1000 nM |  | > 1000 nM | > 1000 nM | > 1000 nM | > 1000 nM | > 1000 nM | > 1000 nM |  | > 1000 nM
4 | CCCN(CCC)C(=O)/C=C/c1c(-c2ccc(Cl)cc2)[nH]c2ccccc12 | > 1000 nM | > 1000 nM | > 1000 nM | > 1000 nM | > 1000 nM | > 1000 nM | > 1000 nM | > 1000 nM | 400 nM | > 1000 nM | > 1000 nM | > 1000 nM | > 1000 nM | > 1000 nM | > 1000 nM | > 1000 nM | > 1000 nM | > 1000 nM | 
5 | O=C1Cc2c(-c3ccccc3)[nH]c3cccc(c23)N1 | > 1000 nM | > 1000 nM | > 1000 nM | > 1000 nM | > 1000 nM | > 1000 nM | > 1000 nM | > 1000 nM |  | > 1000 nM | > 1000 nM | > 1000 nM | > 1000 nM | > 1000 nM | > 1000 nM | > 1000 nM | > 1000 nM | > 1000 nM | 
6 | CCCCCCCCCCNC(=O)Cc1c(-c2ccccc2)[nH]c2ccccc12 | > 1000 nM | > 1000 nM | > 1000 nM | > 1000 nM | > 1000 nM | > 1000 nM | > 1000 nM | > 1000 nM | > 1000 nM | > 1000 nM | > 1000 nM | > 1000 nM | > 1000 nM | > 1000 nM | > 1000 nM | > 1000 nM | > 1000 nM | > 1000 nM | 
7 | CCCN(CCC)C(=O)Cc1c(-c2ccc(Br)cc2)[nH]c2ccccc12 | > 1000 nM | > 1000 nM | > 1000 nM | > 1000 nM | > 1000 nM | > 1000 nM | > 1000 nM | > 1000 nM | 216 nM | > 1000 nM | > 1000 nM | > 1000 nM | > 1000 nM | > 1000 nM | > 1000 nM | > 1000 nM | > 1000 nM | > 1000 nM | 
